Data taken from the RNAGym collection of RNA variant scans (doi:10.1126/science.aae0568).
Fewer inactive variants are shown than the library holds.

B1: tRNA (parent)
chain: GUUCCGUUGGCGUAAUGGUAACGCGUCUCCCUCCUAAGGAGAAGACUGCGGGUUCGAGUCCCGUACGGAACG

Variants of: B1
Test: yeast fitness relative to wild type (ratio to wild type); higher = fitter; tRNA-Arg(CCU), competitive growth, 37 C, YPD
Outline: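 Variants of the tRNA-Arg(CCU) gene, chemically synthesised with a 3% per-site mutation rate at 69 sites, were placed at the native genomic locus in Saccharomyces cerevisiae. The pooled strains were competed in YPD at 37°C for 24 hours in six parallel replicates. Gene amplicons from the start population and from each end population were read by 100-nucleotide paired-end sequencing. Darwinian fitness relative to wild type came from changes in genotype frequencies; genotypes needed ≥ 100 starting reads, and estimates < 0.5 were set to 0.5.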

Point of comparison: U2A C11G C31U A36G, yeast fitness 0.646. Against it:
- U2A A21G C29U A40U — lower, 0.57
- U2A G9C U13A A15G C33A A37U G50C C61U — lower, 0.58
- U2A G9C G50A U64A — lower, ≤ 0.5
- U2A C5A G52C — lower, ≤ 0.5
- U2A U32C A57G — higher, 0.652
- U2A A15U C49G — lower, ≤ 0.5
- U2A G25A A70U — higher, 0.695
- U2A C5U G38A C55A — lower, ≤ 0.5
- U2A C5U G6A G39C C60A — lower, ≤ 0.5
- U2A C49U C62U — lower, 0.522
- U2A U3G C11A G12A U16C C22G C62U — lower, ≤ 0.5
- U2A A15G C24U U54C — higher, 0.726
- U2A U26C C33G A42C C49G G58C C62G — lower, ≤ 0.5
- U2C A21U U54G — lower, ≤ 0.5
- U2A U16G C66A — lower, 0.625
- U2A U28A A37C C66U — lower, ≤ 0.5
- U2A C5G G17C G56C A57G G68U — lower, 0.558
- U2A G38C — lower, 0.635
- U2A U28A C55G — lower, ≤ 0.5
- U2A C27G — higher, 0.764
- U2A G9C A14C C34U C60G — lower, 0.551
- U2A G38C G44C A69U — lower, ≤ 0.5
- U2C A37U U53A — higher, 0.727
- U2A C5G G63C G67C A69U — lower, ≤ 0.5
- U2C A14U — higher, 0.764
- U2A A21G C46G U54C — lower, ≤ 0.5
- U2A C5A G41A A42C G50C A70G — lower, ≤ 0.5
- U2A A20U C34A C61U — lower, ≤ 0.5
- U2A U47A — higher, 0.851
- U2A C29A A42G C49U U54A C60G G68A — lower, ≤ 0.5
- U2A G12A A21C — lower, 0.515
- U2C A15U U16A — lower, 0.62
- U2A U16A C55G C60A — lower, ≤ 0.5
- U2A G10A U35C — lower, ≤ 0.5
- U2A U16G A69C — higher, 0.85
- U2A C30A — higher, 0.819
- U2A C5U C11U A14U G17A A21C G38C C49A — lower, ≤ 0.5
- U2A U53G — lower, ≤ 0.5
- U2A U19G C29G — lower, ≤ 0.5
- U2A U28A A37C G58C A69G — lower, ≤ 0.5
- U2A C4A C46G G52A — lower, ≤ 0.5
- U2A C24U C29U C33U C34G A42U G58A — lower, 0.56
- U2A U28C G39A G68A — lower, ≤ 0.5
- U2A U16C C30A G56A G68C — lower, 0.541
- U2A G25A U32C — higher, 0.903
- U2A G9A A70C — lower, 0.568
- U2A U3G C34U — lower, ≤ 0.5
- U2C A37G C49G A57U G68C A70G — lower, ≤ 0.5
- U2A C5U A65U A69U — lower, 0.614
- U2C A15C C24A G41C G68A — lower, ≤ 0.5
- U2A G6C C29A U59G — lower, 0.603
- U2A U26A — higher, 1.06
- U2A U3A U16C C24U A69U — lower, ≤ 0.5
- U2A A20C A37G G52A U53A — lower, ≤ 0.5
- U2A A20C C33A C55U — lower, ≤ 0.5
- U2A C5A C22G C24U G50C — lower, ≤ 0.5
- U2A U3A G63C — lower, ≤ 0.5
- U2A A40G A43U A45C A57G A65C — lower, ≤ 0.5
- U2A U8C — higher, 1.01
- U2A U8A — higher, 0.811
- U2A U13A U35G U64A A65C — lower, ≤ 0.5
- U2A U3G A36U — lower, ≤ 0.5
- U2A A14U A20C U35A G38C A69U — lower, ≤ 0.5
- U2A C5U C31A C62U — lower, ≤ 0.5
- U2A G17C C46U U59A — lower, ≤ 0.5
- U2A A43C C61U — lower, 0.572
- U2C A14U C29U — lower, 0.626
- U2C A40U G50A — lower, 0.571
- U2C A36U A65C — lower, ≤ 0.5
- U2A C11G U19C — lower, ≤ 0.5
- U2A C24U A45U G67A — lower, ≤ 0.5
- U2A G50C C55G C62G — lower, ≤ 0.5
- U2A C24G A43U C46U — lower, 0.542
- U2A A15U U16A C60U C62G A65C A69U — lower, ≤ 0.5
- U2A C5U C29G A37U A65G — lower, ≤ 0.5
- U2A A14C A20G A36G U54C C55U G68C — lower, 0.544
- U2A U47A A65C — lower, ≤ 0.5
- U2A G41C G50C C62G C66G — lower, ≤ 0.5
- U2A U64C — higher, 0.938
- U2C A37G G39A — lower, ≤ 0.5
- U2A G10A A20G U35C — lower, ≤ 0.5
- U2A U3A G51A C61G — lower, 0.513
- U2A U19C — higher, 0.867
- U2A G38C A40C C49U — lower, 0.527
- U2A C29G C34A C60G — lower, ≤ 0.5
- U2A C5A G48C C55G C66A — lower, ≤ 0.5
- U2A C55A A69U — lower, ≤ 0.5
- U2A C11U U19G A42U G48A — lower, ≤ 0.5
- U2C A14G G18A U32A A45C A69C — lower, ≤ 0.5
- U2A U8C G23A C29G — lower, ≤ 0.5
- U2A G68A — higher, 0.825
- U2A U54C — higher, 0.932
- U2A A20U A40C — lower, 0.552
- U2A G10A A20U C22G G44C C61G — lower, 0.502
- U2A C29A — lower, 0.625
- U2A C46A — higher, 1.03
- U2A C46U — higher, 1.06
- U2A C5A G68C — lower, ≤ 0.5
- U2A U28C G41C U54A G67U — lower, ≤ 0.5
- U2A A14C C30U C34G G58C — lower, ≤ 0.5
- U2A C4U U8G C55G — lower, 0.513
- U2C A40C A69C — lower, 0.633
- U2A U19A A20C G25A U26A — lower, ≤ 0.5
- U2A C11U A69U — higher, 0.648
- U2A C5A U64G C66U — lower, ≤ 0.5
- U2A A65C — higher, 0.848
- U2A A21G C27U — higher, 0.693
- U2A A57U G68C — lower, ≤ 0.5
- U2A U16G A43C U54G — lower, ≤ 0.5
- U2A C27A C34U — lower, ≤ 0.5
- U2A C5A C31A A43G A45C — lower, ≤ 0.5
- U2A C11G C34G U64G — lower, ≤ 0.5
- U2A G9C U16G U32G U47A A57C C62U — lower, ≤ 0.5
- U2A C24U A70C — higher, 0.894
- U2A C5A A21C — lower, ≤ 0.5
- U2A G12C C34G A65U — lower, ≤ 0.5
- U2A U26C C55U — lower, ≤ 0.5
- U2A G9A U13A C24A — lower, ≤ 0.5
- U2A G9C U35A A36G — lower, ≤ 0.5
- U2A C33G A42C G63A — lower, ≤ 0.5
- U2A U32A A65U A69C — lower, ≤ 0.5
- U2A G6A C11U C31G A69U — lower, ≤ 0.5
- U2A G41C G50C — lower, ≤ 0.5
- U2A C5U A42G C46G G56C C61A — lower, ≤ 0.5
- U2A A36G — higher, 0.985
- U2A U13G U28A A36U G56A C62G U64G — lower, ≤ 0.5
- U2A G9C U16G U32G G52A G63C — lower, ≤ 0.5
- U2C A14C G39A A57U — lower, ≤ 0.5
- U2C A21U C30U — lower, ≤ 0.5
- U2A A21C C24G U32A A42C A65U — lower, ≤ 0.5
- U2A C31G A65G — lower, 0.642
- U2A A20G C29U C33A C55A C60G — lower, ≤ 0.5
- U2A G10C C27G G39U G50C G58A — lower, ≤ 0.5
- U2A G9A C33A G68A — lower, ≤ 0.5
- U2A U19A A20C U26A A43G — lower, ≤ 0.5
- U2A G48A — higher, 0.978
- U2A U28C C49U C62G — lower, ≤ 0.5
- U2A C11A A14G C29U G68U — lower, 0.564
- U2A C5A C66U — lower, ≤ 0.5
- U2A C61U A70G — lower, 0.571
- U2A G48A A57U A65U C66A — lower, ≤ 0.5
- U2A C5U G39C C60A — lower, 0.541
- U2A A14U G41C — lower, ≤ 0.5
- U2C A14U G18C C33G G52A — lower, ≤ 0.5
- U2A C11G A57U C66U — lower, 0.588
- U2A C27U G67A — lower, 0.531
- U2A C24G A37C G56C — lower, ≤ 0.5
- U2A C11G U35G U47A G48A A65U — lower, ≤ 0.5
- U2A C5G G38C — lower, ≤ 0.5
- U2A A37U — higher, 0.689
- U2A A37C — higher, 0.833
- U2A A20G G44A — lower, 0.531
- U2C A14U U47A C61G A70G — lower, ≤ 0.5
- U2A C4A U13C A42G C55G G67A — lower, ≤ 0.5
- U2A C11U G23A C29G — lower, 0.527
- U2A C4A U26C C31U G38A — lower, ≤ 0.5
- U2A G48C G50A — higher, 0.732
- U2C A40C C66A — lower, ≤ 0.5
- U2A A21G G39C A69C — lower, ≤ 0.5
- U2A G56A — higher, 0.898
- U2A C22G C62U G63C — lower, ≤ 0.5
- U2A U16C A45C — higher, 0.651
- U2A G23C C31U — lower, ≤ 0.5
- U2A C31A A40U U53G G56C C62G — lower, ≤ 0.5
- U2C A14G C29A C33G C66A — lower, ≤ 0.5
- U2A C24G C31U C33G A42C A43U A65U — lower, ≤ 0.5
